Assay: Toxicity liver stage against HepG2, at 10uM
Format: cell-based
Design: test concentration 10 uM, cell line HepG2-A16-CD81EGFP
Settings: human, HepG2-A16-CD81EGFP cells; read-out: INHIBITION
Procedure, shortened: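 Uninfected HepG2-A16-CD81EGFP cells, 3 × 10^3 per well, 1536-well, plated on prespotted compound at 10 μM final, parasite-free screening media added to match infected plates; puromycin 10 μM positive, DMSO 0.5% negative; run in parallel with 48 h PbLuc assay at 37 °C, 5% CO2; viability by CellTiter-Glo luminescence, normalized to controls.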

Row | Compound | cytotoxicity at 10 µM
1 | O=C(O)c1ccc2[nH]cc(CN3CCOCC3)c2c1 | -9.48%
2 | Cc1noc(C)c1CN(C)c1ncnc2ccccc12 | -6.4%
3 | Cn1cc(S(=O)(=O)NCCc2nnc3ccccn23)cn1 | 8.43%
4 | CSCc1ccc(CNC2CCCN(c3ccc(C)nn3)C2)o1 (stereo unspecified) | -13.2%
5 | O=C(N1CCOCC1)[C@@]12CCO[C@@H]1CCN(CC1CCCCC1)C2 | 3.59%
6 | CCC(Nc1cccc(OC)c1)C(=O)N(CCO)Cc1nccs1 (stereo unspecified) | 3.94%
7 | CCn1nc(CC(C)C)cc1C(=O)N1C[C@H](O)[C@@H](N2CCCCC2)C1 | 20.7%
8 | CCS(=O)(=O)N1CCC(Oc2ccc(C#N)cc2)CC1 | 16.8%
9 | Cc1ccccc1C(=O)NCc1ccc(N2CCNC(=O)C2)cc1 | -9.67%
10 | CCCSc1nn(CCCN(C)C)c2nc3sc(C)c(CC)c3c(=O)n12 | -3.63%
11 | Fc1ccc(CN2CCCC(c3nccnc3-n3ccnc3)C2)cc1 (stereo unspecified) | -20.4%
12 | COC1CCN(CCNC(=O)NC(C)c2ccc(F)c(F)c2)CC1 (stereo unspecified) | 9.88%
13 | CCOCC(O)CN1CCN(C(=O)c2cc(F)cc(F)c2)CC1 (stereo unspecified) | 8.1%
14 | CCc1nc(C(=O)N2CCN(Cc3ccc(Cl)cc3)CC2)c[nH]1 | -6.85%
15 | Cc1nn(C)c2c(N3CCN(C(=O)C4CCCCC4)CC3)ncnc12 | 12.3%
16 | COC(=O)CCCC(=O)N1CCCCC1c1ccc(F)cc1 (stereo unspecified) | -42.7%
17 | CCN1C(=O)C(C#N)=C(C)/C(=C/C2=Cc3ccccc3OC2)C1=O | -40.9%
18 | CCc1noc(C(C)N(C)CC(=O)Nc2ccccc2Cl)n1 (stereo unspecified) | -0.0195%
19 | CC(Cn1ccnc1)NC(=O)N1CCN(Cc2ccsc2)CC1 (stereo unspecified) | -6.33%
20 | O=c1cc(CNCc2ccc3c(c2)OCO3)nc2ccccn12 | -6.17%
21 | CCN(CC)Cc1cn2c(n1)CN(Cc1c(C)noc1C)CC2 | -0.0472%

Row | Compound | cytotoxicity at 10 µM
22 | CCS(=O)(=O)CCN1CCCC1c1noc(C)n1 (stereo unspecified) | -10.4%
23 | CNC(=O)CS(=O)(=O)Cc1cc(Cl)c2c(c1)OCCCO2 | -5.61%
24 | Cc1noc([C@H]2C[C@H]3CN(C(=O)C4CCOCC4)CC[C@@H]3O2)n1 | -72.6%
25 | CC(C)N1CCC(NCc2cccnc2N(C)C)CC1 | 21%
26 | Cn1cncc1-c1nnc([C@H]2CCN(Cc3ccc(CO)o3)C2)o1 | -4.09%
27 | Cc1cc(C)n(CC(C)CNC(=O)NCc2ccco2)n1 (stereo unspecified) | -2.58%
28 | Cc1ccoc1C(=O)NCCOc1ccc(C(F)(F)F)cn1 | -4.02%
29 | CCc1oc(C(=O)N2CCCC(c3nnn[nH]3)C2)cc1C (stereo unspecified) | 9.09%
30 | CCCc1n[nH]c(C2CN(Cc3nnc(C4CCC4)o3)CCO2)n1 (stereo unspecified) | -2.42%
31 | OCc1cc2ccccc2nc1N1CCCCC1 | 14.1%
32 | CC(C)CN1CC2(CCN(C(=O)c3nc4ncccn4n3)CC2)CC1=O | 0.345%
33 | Cc1cnc(CC2COCCN(C(=O)CN3CCCCC3)C2)cn1 (stereo unspecified) | -3.22%
34 | CCCN(CCc1ccccn1)C(=O)Cn1cc(C)cn1 | -9.22%
35 | CO[C@@H]1CO[C@@]2(CCCN(S(=O)(=O)c3ccccc3)C2)C1 | -79.8%
36 | CC(NC(=O)c1cc2n(n1)CCCN(C)C2)c1cn2ccsc2n1 (stereo unspecified) | -2.51%
37 | Cc1nc(CN2C(=O)CC[C@@H]3[C@H]2CCN3C2CCOCC2)cs1 | -147%
38 | CNc1nc(C2CCCN2C(C)=O)nc2c1CCN(CC1CC1)C2 (stereo unspecified) | -0.361%
39 | COc1ncc(C2(O)CCN(Cc3cc(F)cc(F)c3)CC2)c(OC)n1 | 0.331%
40 | COCC(=O)N1C[C@H]2CNC[C@@]2(C(=O)NCc2nc(C)cc(C)n2)C1 | 14.7%
41 | CNC(=O)C(C)(C)CNC(=O)Nc1ccc(C)cn1 | 0.973%
42 | Cc1cccc(CN2C[C@@H](NC(=O)C3CCC3)[C@H]3COC[C@H]32)n1 | 4.83%

Row | Compound | cytotoxicity at 10 µM
43 | Cc1csc(C(C)(C)NCCCS(C)(=O)=O)n1 | 6.11%
44 | COCc1nc2c(o1)CN(C(=O)NCc1ccccc1)C2 | 10.6%
45 | CN(C)c1ccc(C(=O)NCC2(O)CCOCC2)cc1 | -3.34%
46 | O=C(CN1CCOC(c2ccc(Cl)s2)C1)NCc1ccco1 (stereo unspecified) | -3.09%
47 | COC(=O)NCCC(=O)NC(C)Cc1ccccc1Br (stereo unspecified) | -5.29%
48 | COc1ccc(OCCc2cc(C3CNCCO3)nn2C)cc1 (stereo unspecified) | 7.13%
49 | COCCn1cc2c(n1)C(CNCc1ccco1)OCC2 (stereo unspecified) | -11.9%
50 | CCc1ncc(-c2nccn2-c2cccc(CC(=O)O)c2)cn1 | 10.2%
51 | O=S(=O)(CC1CCOCC1)NCc1ccnc(O)c1 | -5.47%
52 | CC1=N[C@@]2(CC[C@@H]3CN(S(C)(=O)=O)C[C@@H]32)C(=O)N1CC(C)C | -71.3%
53 | F[C@@H]1CN(C2CCC2)C[C@@H]1OCc1nc2ncccc2[nH]1 | -6.66%
54 | O=C(NCCNC(=O)c1scnc1Cl)c1cccs1 | -9.44%
55 | Cc1ccccc1[C@@H]1CN(C(=O)c2ccc3[nH]nnc3c2)C[C@H]1C(=O)O | -7.21%
56 | COc1ccc2c(c1)CN(C)C(=O)CCN2CC(O)C(C)(C)C (stereo unspecified) | 4.17%
57 | c1cnc(N2CCC(c3cc4cccnc4[nH]3)CC2)nc1 | -7.28%
58 | O=C(N1CCCC1)N1CCn2c(Cn3cccn3)cnc2C1 | -69.1%
59 | Cn1c(C(F)(F)F)nn(CCNC(=O)c2cnc3ccccc3n2)c1=O | -20%
60 | O=c1c(NCCc2ccc(O)cc2)c(NCc2ccco2)c1=O | -10.7%
61 | COCCO[C@H]1CCN(C(=O)c2ccco2)[C@H]1Cc1cnn(C)c1 | 2.4%
62 | CNc1cccc(CC2COCCN(C(=O)c3cncs3)C2)n1 (stereo unspecified) | 6.42%
63 | c1cncc(-c2nccc(CN3CCC(N4CCCCC4)CC3)n2)c1 | -26%

Row | Compound | cytotoxicity at 10 µM
64 | Cc1ccc(N2CCO[C@H]3CN(Cc4ccccn4)C[C@H]32)nn1 | -79.8%
65 | CN(Cc1ccc(F)cc1)C(=O)NCC1(N2CCOCC2)CCSC1 (stereo unspecified) | -21.9%
66 | COCc1cnc2n1CCN(C(=O)c1cnc3ccccc3c1)C2C (stereo unspecified) | -110%
67 | CCC[C@@H]1CN(Cc2c[nH]c(CC3CCCC3)n2)C[C@H]1C(=O)O | 4.86%
68 | CC(C)N1CC(C(=O)NCc2ccc(S(=O)(=O)N(C)C)cc2)CC1=O (stereo unspecified) | 4.44%
69 | O=C(C1CCCC1)N1CCC(c2n[nH]c3nccnc23)CC1 | 0.165%
70 | COC(=O)N1CCC2(CC1)CC(c1ccccc1)CN(C)C2 (stereo unspecified) | 2.09%
71 | CC(C)(C)NC(=O)N1CCC(Oc2ccc(C(F)(F)F)cn2)CC1 | 6.91%
72 | CC(CS(C)(=O)=O)N(C(=O)CCc1ccc(Cl)s1)C1CC1 (stereo unspecified) | 1.92%
73 | CNc1nc2c(c(C(=O)N3CCCC3)n1)CN(C(=O)CCSC)CC2 | -114%
74 | CN1CCCC1c1ccnc(-c2ccccc2)n1 (stereo unspecified) | 2.77%
75 | Cc1cnc(C)c(-c2cccc(-c3ccn(CCN4CCCC4)n3)c2)n1 | -10.5%
76 | CCN(Cc1ccoc1)C(=O)C1CN(C(=O)OC(C)(C)C)C1 | -0.743%
77 | COc1cccc(-n2cc(CN(C)C(=O)c3cc[nH]n3)cn2)c1 | 16.3%
78 | CCCNc1ccc(C(=O)NCCc2cccc(Cl)c2)cn1 | 1.17%
79 | O=C(c1ccc(=O)[nH]n1)N(CCO)Cc1cc(Br)ccc1F | 7.56%
80 | Cc1ccc(C(C)NCCc2nccn2Cc2ccccc2)o1 (stereo unspecified) | 1.98%
81 | CC(C)N(C)Cc1cncc2c1CCN(CC(=O)N(C)C)C2 | -100%

From ChEMBL document CHEMBL4513216, “Probing the Open Global Health Chemical Diversity Library for Multistage-Active Starting Points for Next-Generation Antimalarials” (ACS Infect Dis, 2020)
